Source: ChEMBL document CHEMBL1157835, “Synthesis and evaluation of verticipyrone analogues as mitochondrial complex I inhibitors” (Bioorg Med Chem, 2010)

Key:
[1] = Inhibition of NADH oxidase from beef heart submitochondrial particles by spectrophotometry; set-up: species or system Bos taurus
Method in brief: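 Bovine heart inverted SMP, stored in 0.25 M sucrose/10 mM Tris-HCl pH 7.4 at −80 °C, diluted to 0.5 mg/mL and activated with 300 NADH. Assayed at 30 °C in 50 mM Hepes pH 7.5, 5 mM MgCl2, 30 μg protein. SMP pre-equilibrated with inhibitor 5 min, then 50 μM NADH added. Rates from the linear part of the trace at 340 nm. Ethanol ≤2%.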

[2] = Cytotoxicity against human CRL2366 cells by MTT assay; format: functional, cell-based
Method in brief: (§1)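 MTT growth assay. MCF-7, A-549 and 3LL cells grown in RPMI-1640; CRL-2365 and CRL-2366 grown in DMEM. All media had 10% FBS, penicillin G (100 U/mL) and streptomycin (100 μg/mL).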

[3] = system: MCF7; experiment: Cytotoxicity against human MCF7 cells by MTT assay; format: functional, cell-based; method in brief: as §1
[4] = system: A549; experiment: Cytotoxicity against human A549 cells by MTT assay; format: functional, cell-based; method in brief: as §1
[5] = system: MCF-10A; experiment: Cytotoxicity against human MCF10A cells by MTT assay; format: functional, cell-based
Method in brief: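 MTT growth assay on MCF-10A cells grown in Mammary Epithelial Growth Medium following the supplier protocol.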

[6] = Inhibition of NADH-ubiquinone oxidoreductase from beef heart submitochondrial particles by spectrophotometry; set-up: species or system Bos taurus
Method in brief: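 Bovine heart inverted SMP, activated with 300 NADH, 30 μg protein, 30 °C. 5 min inhibitor pre-equilibration, then 50 μM NADH added. Read at 340 nm. […] IC50 is the final concentration giving 50% inhibition; mean ± SD of three independent experiments.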

[7] = Inhibition of mitochondrial complex 1 in human MCF7 cells assessed as concentration required to obtain half maximal lactate production after 3 hrs by spectrophotometry; format: cell-based; details: MCF7, 3 h
Method in brief: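 MCF-7 cells seeded at 2 × 10^5 per well and grown 24 h to about 50% confluence, then rinsed. Compounds given in Krebs-Ringer buffer for 3 h, with buffer controls. Supernatant lactate measured by ΔOD at 363 nm (ε 9.1 mM−1 cm−1). IC50 is the dose giving 50% of maximal lactate production. Points are the mean ± SD of triplicates; experiments repeated at least three times.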

[8] = Cytotoxicity against mouse 3LL cells by MTT assay; format: functional, cell-based; method in brief: as §1
[9] = Cytotoxicity against human CRL2365 cells by MTT assay; format: functional, cell-based; method in brief: as §1

| SMILES | IC50 [1] [µM] | IC50 [6] [µM] | IC50 [2] [µM] | IC50 [3] [µM] | IC50 [4] [µM] | IC50 [5] [µM] | IC50 [7] [µM] | IC50 [8] [µM] | IC50 [9] [µM] |
| --- | --- | --- | --- | --- | --- | --- | --- | --- | --- |
| COc1oc(CC(O)CCCCCOc2ccc(-c3ccccc3)cc2)c(C)c(=O)c1C (stereo not given) | 0.0359 | 0.102 | 19.5 | 17.4 | 17 | 9.2 | 0.34 | 13.5 | 12.4 |
| CCCCCCCCC(C)(O)CCc1oc(C)c(C)c(=O)c1C (racemic) | 0.055 | 0.18 | > 31 | > 31 | > 31 | > 31 | 0.94 | > 31 | > 31 |
| CCCCCCCC[C@@](C)(O)CCc1oc(C)c(C)c(=O)c1C | 0.0508 | 0.145 | – | – | – | – | – | – | – |
| COc1oc(CC(O)CCCCCCc2ccccc2)c(C)c(=O)c1C (stereo not given) | 0.0725 | 0.257 | > 27 | > 27 | > 27 | 15.1 | 0.88 | 17.3 | > 27 |
| CCCCCC[C@H]1C(=O)O[C@H](C)[C@H](NC(=O)c2cccc(NC=O)c2O)C(=O)O[C@@H](C)[C@@H]1OC(=O)CC(C)C [ANTIMYCIN A] | – | – | – | – | – | – | < 0.15 | – | – |
| CCCCCCCCC(C)(O)CCc1[nH]c(=O)c(C)c(O)c1C (racemic) | 4.29 | 1.25 | – | – | – | – | – | – | – |
| CCCCC(O)Cc1oc(OC)c(C)c(=O)c1C (stereo not given) | > 20 | > 25 | – | – | – | – | > 20 | – | – |
| CCCCCCCC[C@@](C)(O)CCc1oc(=O)c(C)c(O)c1C | 14.7 | 19 | > 31 | > 31 | > 31 | > 31 | 8.6 | > 31 | > 31 |
| CCCCCCCCC(C)(O)CCc1oc(=O)c(C)c(O)c1C (racemic) | 13.6 | 16.4 | > 31 | > 31 | > 31 | > 31 | 4.9 | > 31 | > 31 |
| CCCCCCCCC(C)(O)CCc1oc(OC)c(C)c(=O)c1C (racemic) | 0.0526 | 0.151 | – | – | – | – | 0.38 | – | – |

More lines, in order of falling IC50 [1], values ahead:

| IC50 [1] [µM] | IC50 [6] [µM] | SMILES | IC50 [2] [µM] | IC50 [3] [µM] | IC50 [4] [µM] | IC50 [5] [µM] | IC50 [7] [µM] | IC50 [8] [µM] | IC50 [9] [µM] |
| --- | --- | --- | --- | --- | --- | --- | --- | --- | --- |
| 10.7 | 13.3 | CCCCCCCC[C@](C)(O)CCc1oc(=O)c(C)c(O)c1C | > 31 | > 31 | > 31 | > 31 | 16.6 | > 31 | > 31 |
| 0.219 | 0.595 | COc1oc(CC(O)CCCCCOc2ccccc2)c(C)c(=O)c1C (stereo not given) | – | – | – | – | – | – | – |
| 0.0649 | 0.231 | CCCCCCCCCC(O)Cc1oc(OC)c(C)c(=O)c1C (stereo not given) | > 31 | 23.2 | 20.7 | 9.9 | 0.9 | 22.2 | 29.9 |
| 0.0475 | 0.135 | CCCCCCCC[C@](C)(O)CCc1oc(C)c(C)c(=O)c1C | – | – | – | – | – | – | – |
| 0.0459 | 0.133 | CCCCCCCC[C@@](C)(O)CCc1oc(OC)c(C)c(=O)c1C | 2.7 | 3.3 | 5.3 | 5.3 | 0.3 | 0.39 | 3.3 |
| 0.0432 | 0.126 | CCCCCCCC[C@](C)(O)CCc1oc(OC)c(C)c(=O)c1C | 3.3 | – | 4.1 | 5.6 | 0.18 | 0.34 | 2.4 |
